Shown are actives, neighbours in structure and some others; about 4.1% of the full set was active somewhere.
KCC2 mod = KCC2 (human) Cl- transport modulation | Q9H2X9 | KCC2 cells, thallium flux FluoZin-2 fluorescence | 190,000 tested, 2.2% active | B-score of Tl+ flux slope (higher = more flux/activation; lower = inhibition) at 10 µM | AID 1456;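 active means thallium flux slope and its plate-corrected score both differing from the plate sample mean at a set confidence after two filtering rounds, in either direction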;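 further: slope of fluorescence scaled to starting intensity during 10 to 20 s after thallium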
KCNQ1 act = potentiators or activators of human KCNQ1 potassium channel; P51787; AID 2648; CHO-K1 KCNQ1, thallium flux FluxOR fluorescence; hits give high values; B-score at 10 µM; 310,000 tested, 0.35% active;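 active means fluorescence ratio B-score, a plate-corrected score, at least three library SD, with initial intensity B-score within 5 SD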
Target sequence (P51787 whole entry, looked up): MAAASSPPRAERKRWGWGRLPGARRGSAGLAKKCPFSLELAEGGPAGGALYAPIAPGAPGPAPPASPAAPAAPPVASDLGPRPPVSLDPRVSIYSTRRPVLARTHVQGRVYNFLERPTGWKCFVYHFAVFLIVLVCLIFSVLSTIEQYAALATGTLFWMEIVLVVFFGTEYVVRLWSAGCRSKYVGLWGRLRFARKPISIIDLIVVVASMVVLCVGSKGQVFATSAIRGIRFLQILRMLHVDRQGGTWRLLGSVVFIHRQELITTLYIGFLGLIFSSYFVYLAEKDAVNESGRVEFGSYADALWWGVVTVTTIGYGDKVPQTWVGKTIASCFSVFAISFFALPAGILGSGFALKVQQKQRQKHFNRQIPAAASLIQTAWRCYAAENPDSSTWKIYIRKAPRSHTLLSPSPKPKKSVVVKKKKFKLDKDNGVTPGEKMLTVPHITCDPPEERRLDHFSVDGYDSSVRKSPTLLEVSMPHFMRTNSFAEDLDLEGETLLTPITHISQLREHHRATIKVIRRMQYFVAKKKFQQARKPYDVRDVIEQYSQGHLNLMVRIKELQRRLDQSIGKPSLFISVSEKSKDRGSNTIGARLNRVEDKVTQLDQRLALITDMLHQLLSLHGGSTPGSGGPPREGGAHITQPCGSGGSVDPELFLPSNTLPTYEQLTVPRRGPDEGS
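Assay system: CHO-K1 cells stably expressing KCNQ1; Medium: assay buffer with matched DMSO; Also added: K+/Tl+ depolarizing stimulus; Dosing: single dose; Timing: dye 90 min, compound 20 min, room temperature; Measured by: kinetic FluxOR thallium fluorescence, 10-s 1-Hz baseline, 110-s post-stimulus read; Read-out: peak-minus-minimum fluorescence over initial fluorescence, negative-control normalized, B-scored.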
KCNK9 inh = blocks the human KCNK9 two-pore domain potassium channel; B-score at 10 µM; 310,000 tested, 1.2% active; HEK293 KCNK9, FluxOR thallium flux fluorescence; hits give low values; Q9NPC2; AID 488922;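 active means ratio B-score over 3 SD below the library mean, with starting fluorescence within 5 SD of its mean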;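 further: negative B-score means less thallium flux so channel inhibition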
hERG rescue = shields human hERG channel from block by proarrhythmic agents; Q12809; CHO-hERG, FluxOR thallium flux, dofetilide IC70 present; activation (rescue from dofetilide block), less the hit threshold, % at 10 µM; 310,000 tested, 0.51% active; AID 1511;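 active means activation above the mean of controls blocked by dofetilide plus 5 SD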;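 further: thallium influx through hERG after potassium depolarization seen as dye fluorescence rise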
KCNK3 block = human KCNK3 channel inhibition, primary screen; O14649; CHO-KCNK3 thallium flux, FluxOR fluorescence; hits give low values; B-score at 10 µM; 340,000 tested, 0.84% active; AID 602410;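 active means B-score under library mean minus 4 SD, starting fluorescence ratio at most library mean plus 5 SD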;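 further: more negative B-score means stronger inhibition of thallium flux through KCNK3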
KCNQ1 block = inhibitors of human KCNQ1 potassium channel. P51787. CHO-K1 KCNQ1, FluxOR thallium flux fluorescence; hits give high values. B-score at 10 µM. 310,000 tested, 1.3% active. AID 2642;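 active means compounds whose thallium flux B-score, printed positive for inhibition, exceeds three library SD while starting fluorescence stays within three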;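 further: channel opened by potassium depolarization with thallium stimulus after 20 min compound exposure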
KCNQ1 inh valid = human KCNQ1 channel inhibition, validation assay; 1,600 tested, 93% active; KCNQ1 cell line, FluxOR thallium flux fluorescence; AID 588353; inhibition, % at 10 µM; shares compounds with KCNQ1 block;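 active means primary screen active, with duplicate mean exceeding buffer control mean plus 3 SD of buffer wells, cut at about 28% in these data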;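 further: 0% = buffer control ratio and 100% = XE991 inhibitor control ratio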
CHO Tl flux = counter-screen for KCNQ1 inhibitors: effect in parental CHO cells | shares compounds with KCNQ1 block | parental CHO-K1, FluxOR thallium flux fluorescence ratio; hits give low values; zero means no signal rise above baseline | fluorescence ratio (Tl flux) at 10 µM | 1,600 tested, 21% active | AID 588366;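 active means mean of duplicate thallium-flux fluorescence ratios in parental host cells more than 5 SD below the buffer control mean, cut at about 0.38 in these data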;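 further: ratio is peak minus minimum fluorescence divided by baseline fluorescence; actives read low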
KCNQ1 APC inh = blocks human KCNQ1 current in automated patch clamp; shares compounds with KCNQ1 block; KCNQ1-CHO cells; calls only at 10 µM; 490 tested, 20% active;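 active means KCNQ1 current drop exceeding 3 SD of negative control wells, seen in both duplicate runs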;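 further: steady state current during a 2 s step from -80 to +40 mV; negative values mean current inhibition and positive values mean potentiation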
KCNQ2 spec = selectivity of KCNQ1 inhibitors: inhibition of rat KCNQ2 channel. shares compounds with KCNQ1 block. inhibition, % at 10 µM. KCNQ2 cells, FluxOR thallium flux fluorescence. 1,600 tested, 71% active;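 active means mean percent inhibition of the KCNQ2 thallium signal more than 5 SD above the buffer-only control wells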;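 further: KCNQ2 expressed in CHO cells; 0% = buffer control wells and 100% = XE-991 inhibitor control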
KCNQ1-KCNE1 inh = KCNQ1 inhibitor that also blocks human KCNQ1/KCNE1 channel; KCNQ1/KCNE1 cells, FluxOR thallium flux fluorescence; inhibition, % at 10 µM; AID 652147; 1,600 tested, 77% active; shares compounds with KCNQ1 block;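 active means mean percent inhibition of duplicate wells above the buffer-only control mean plus 3 SD of those controls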;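 further: 0% = buffer only wells and 100% = XE-991 inhibitor control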
An asterisk follows results filed as active.

What do the screens show for `O=C(CN1C(=O)COc2ccccc2C1=O)c1ccc2c(c1)OCCO2`?
KCNQ1 act: inactive; KCNK9 inh: inactive; hERG rescue: -6; KCNK3 block: inactive; KCNQ1 block: inactive

What do the screens show for `CC1CCN(c2oc(Cc3cccc4ccccc34)nc2C#N)CC1`?
KCNQ1 act: inactive; KCNK9 inh: inactive; hERG rescue: -8; KCNK3 block: inactive; KCNQ1 block: 8*; KCNQ1 inh valid: 99*; CHO Tl flux: 0.39; KCNQ2 spec: 101%*; KCNQ1-KCNE1 inh: 112%*

Results for O=C(O)CC1Sc2nnc(COc3ccc(Cl)cc3)n2N=C1c1ccccc1 (stereo not drawn) ?
KCNQ1 act: inactive; KCNK9 inh: inactive; hERG rescue: 1; KCNK3 block: inactive; KCNQ1 block: inactive

What do the screens show for `Fc1ccc(NC(=S)NCc2cccs2)cc1`?
KCC2 mod: 0.87; KCNQ1 act: inactive; KCNK9 inh: inactive; hERG rescue: -7; KCNK3 block: inactive; KCNQ1 block: 6*; KCNQ1 inh valid: 0; CHO Tl flux: 0.52; KCNQ2 spec: inactive; KCNQ1-KCNE1 inh: 48%*

What do the screens show for `CCN(CC(=O)Nc1c(F)cccc1F)C(=O)CN1C(=O)NC2(CCCC2)C1=O`?
KCNQ1 act: inactive; KCNK9 inh: inactive; hERG rescue: -16; KCNK3 block: inactive; KCNQ1 block: inactive

Results for CCOC(=O)c1ccc(N2CCN(c3ccccc3F)CC2)c(NC(=O)Nc2cccc(OC)c2)c1 ?
KCC2 mod: 0.036; KCNQ1 act: inactive; KCNK9 inh: inactive; hERG rescue: -13; KCNK3 block: inactive; KCNQ1 block: 7*; KCNQ1 inh valid: 89*; CHO Tl flux: 0.43; KCNQ1 APC inh: inactive; KCNQ2 spec: 83%*; KCNQ1-KCNE1 inh: 156%*

What do the screens show for `COc1ccc(Nc2nc(NC(C)(C)C)nc(N3CCCC3)n2)c(OC)c1`?
KCC2 mod: 1.5; KCNQ1 act: inactive; KCNK9 inh: inactive; hERG rescue: -15; KCNK3 block: inactive; KCNQ1 block: 8*; KCNQ1 inh valid: 144*; CHO Tl flux: 0.32*; KCNQ2 spec: inactive; KCNQ1-KCNE1 inh: active

What do the screens show for `Cc1cc(S(=O)(=O)NCCC2=CCCCC2)ccc1Br`?
KCNQ1 act: inactive; KCNK9 inh: inactive; hERG rescue: -11; KCNK3 block: inactive; KCNQ1 block: 7*; KCNQ1 inh valid: 0; CHO Tl flux: 0.45; KCNQ2 spec: 68%*; KCNQ1-KCNE1 inh: 82%*

Results for O=[N+]([O-])c1cc([N+](=O)[O-])c(Oc2ccc(Cl)c3cccnc23)cc1NN1CCCCC1 ?
KCNQ1 act: inactive; KCNK9 inh: inactive; hERG rescue: -8; KCNK3 block: inactive; KCNQ1 block: inactive

How did COc1ccccc1C(=O)N/C(=C\c1cn(S(=O)(=O)N(C)C)c2ccccc12)C(=O)N1CCCCC1 do in these assays?
KCNQ1 act: inactive; KCNK9 inh: inactive; hERG rescue: -4; KCNK3 block: inactive; KCNQ1 block: inactive

Results for COc1ccc(C(=O)NNC(=O)C(=O)NC2CCCCC2)cc1 ?
KCNQ1 act: inactive; KCNK9 inh: inactive; hERG rescue: 0; KCNK3 block: inactive; KCNQ1 block: inactive

What do the screens show for `CC1CCCC(C)N1C(=O)CSc1ccc(-c2ccc3c(c2)OCCO3)nn1` (stereo not drawn)?
KCNQ1 act: inactive; KCNK9 inh: inactive; hERG rescue: -8; KCNK3 block: inactive; KCNQ1 block: inactive

Results for CCCN(CC(=O)Nc1cc(Cl)ccc1Cl)C(=O)c1ccccn1 ?
KCNK3 block: inactive

Results for O=C(NCCc1c[nH]c2ccccc12)C1CCC(=O)N(CCc2cccc(F)c2)C1 (stereo not drawn) ?
KCNQ1 act: inactive; KCNK9 inh: inactive; hERG rescue: 1; KCNK3 block: inactive; KCNQ1 block: inactive

Results for Nc1nc(NCc2ccco2)nc(N2CCN(Cc3ccccc3)CC2)c1[N+](=O)[O-] ?
KCC2 mod: -1.6; KCNQ1 act: inactive; KCNK9 inh: inactive; hERG rescue: -11; KCNK3 block: inactive; KCNQ1 block: inactive

Results for COc1ccc(CCNc2nc(N3CCCCC3)nc(N3CCCCC3)n2)cc1OC ?
KCC2 mod: 0.27; KCNQ1 act: inactive; KCNK9 inh: inactive; hERG rescue: -6; KCNK3 block: inactive; KCNQ1 block: 6*; KCNQ1 inh valid: 106*; CHO Tl flux: 0.37*; KCNQ2 spec: 123%*; KCNQ1-KCNE1 inh: active

What do the screens show for `Cc1cc(Br)ccc1NC(=O)c1sc2ncnc(N3CCN(c4ccccn4)CC3)c2c1C`?
KCNQ1 act: inactive; KCNK9 inh: inactive; hERG rescue: -17; KCNK3 block: inactive; KCNQ1 block: 6*; KCNQ1 inh valid: 89*; CHO Tl flux: 0.44; KCNQ1 APC inh: inactive; KCNQ2 spec: 104%*; KCNQ1-KCNE1 inh: 82%*

What do the screens show for `COc1ccc(C(=O)c2sc3nc(C)cc(-c4cccs4)c3c2N)cc1OC`?
KCC2 mod: -0.87; KCNQ1 act: inactive; KCNK9 inh: inactive; hERG rescue: -10; KCNK3 block: inactive; KCNQ1 block: 7*; KCNQ1 inh valid: 199*; CHO Tl flux: 0.2*; KCNQ2 spec: inactive; KCNQ1-KCNE1 inh: inactive

Results for CNc1ccc2c3c(cccc13)C(=O)N(C)C2=O ?
KCNQ1 act: inactive; KCNK9 inh: inactive; hERG rescue: -49; KCNK3 block: inactive; KCNQ1 block: 32*; KCNQ1 inh valid: active; CHO Tl flux: 0.003*; KCNQ2 spec: inactive; KCNQ1-KCNE1 inh: inactive

How did CC(=O)c1ccc(Nc2nc(NCCO)nc(OC(C(F)(F)F)C(F)(F)F)n2)cc1 do in these assays?
KCC2 mod: 0.042; KCNQ1 act: inactive; KCNK9 inh: inactive; hERG rescue: -26; KCNK3 block: inactive; KCNQ1 block: 8*; KCNQ1 inh valid: 85*; CHO Tl flux: 0.49; KCNQ2 spec: inactive; KCNQ1-KCNE1 inh: 114%*

Compound activity as filed in PubChem BioAssay.
